Data on 17 molecules can be found in ChEMBL document CHEMBL1134621, “Discovery of 4-[(Z)-(4-bromophenyl)- (ethoxyimino)methyl]-1'-[(2,4-dimethyl-3- pyridinyl)carbonyl]-4'-methyl-1,4'- bipiperidine N-oxide (SCH 351125): an orally bioavailable human CCR5 antagonist for the treatment of HIV infection” (J Med Chem, 2001).

pIC50, pKi: −log10 of the molar value.

The test system of data set [1] is Rattus norvegicus. Put plainly: Area under curve (0-6 hr) value in rat at a concentration of 10 mg/kg after peroral administration. It is filed as ADME, organism-based. Also noted: time < 6 hr, dose 10 mg/kg, route oral. Particulars: in vivo, po.
The target in data set [2] is C-C chemokine receptor type 5 (Homo sapiens, UniProt P51681). Put plainly: Inhibition of RANTES binding to C-C chemokine receptor type 5.
C-C chemokine receptor type 5, sequence (P51681 whole entry): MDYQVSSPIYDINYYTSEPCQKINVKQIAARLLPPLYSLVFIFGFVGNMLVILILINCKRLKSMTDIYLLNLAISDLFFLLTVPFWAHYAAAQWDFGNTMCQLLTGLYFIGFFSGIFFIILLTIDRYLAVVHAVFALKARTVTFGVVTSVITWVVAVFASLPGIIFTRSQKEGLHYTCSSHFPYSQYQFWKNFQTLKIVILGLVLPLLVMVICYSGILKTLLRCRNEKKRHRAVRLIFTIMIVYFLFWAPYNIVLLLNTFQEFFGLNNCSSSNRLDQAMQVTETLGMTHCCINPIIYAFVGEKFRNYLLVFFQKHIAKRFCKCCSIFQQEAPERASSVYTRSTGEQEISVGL
Data set [3] has as its system Human immunodeficiency virus 1. Put plainly: microbe, parasite or virus in culture. The class given is functional, organism-based. Particulars: Human immunodeficiency virus 1, U-87 MG.
The test system of data set [4] is Rattus norvegicus. Put plainly: Area under curve (0-6 hr) value in rat at a concentration of 10 mg/kg, peroral administration. It is filed as ADME, organism-based. Also noted: time < 6 hr, dose 10 mg/kg, route oral. Particulars: in vivo, po.
Data set [5] has as its system Rattus norvegicus. Put plainly: Oral bioavailability was evaluated in rat at a dose of 10 mg/kg. The class given is ADME, organism-based. Particulars: in vivo. The method, boiled down:
(§1)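 Rat pharmacokinetics using the amorphous tartrate salt. Dosing was 10 mg/kg iv in 20% hydroxypropyl-β-cyclodextrin and 10 mg/kg po in 0.4% methylcellulose. […] Oral bioavailability was derived by comparing oral with iv exposure.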

The subject of data set [6] is Rattus norvegicus. Put plainly: In vivo pharmacokinetic parameter, Area under curve (AUC) was measured in rat after 10 mg/kg iv administration. The class given is ADME, organism-based. More on the design: dose 10 mg/kg, route intravenous. The method, boiled down: as §1
Data set [7] can be described thus: In vivo pharmacokinetic parameter, half-life (t1/2) was measured in rat after 10 mg/kg iv administration. It is filed as ADME, organism-based. Also noted: dose 10 mg/kg, route intravenous. The method, boiled down: as §1
In data set [8] the test system is Canis familiaris. Put plainly: Oral bioavailability was evaluated in dog at a dose of 3 mg/kg. Particulars: in vivo.
Data set [9] in a line: Oral bioavailability was evaluated in monkey at a dose of 2 mg/kg. Particulars: simiiformes, in vivo.
Data set [10] is described as follows: In vivo pharmacokinetic parameter, half-life (t1/2) was measured in dog after 1 mg/kg iv administration.
Assay in data set [11]: as above
This is another data set of the same source.

The nature of data set [12]: In vivo pharmacokinetic parameter, half-life (t1/2) was measured in monkey after 2 mg/kg iv administration. Particulars: simiiformes.
Data set [13] relates to Canis familiaris. Put plainly: In vivo pharmacokinetic parameter, Area under curve (AUC) was measured in dog after 1 mg/kg iv administration.
Data set [14] in a line: In vivo pharmacokinetic parameter, Area under curve (AUC) was measured in monkey after 2 mg/kg iv administration. Particulars: simiiformes.

On to `CO/N=C(\c1ccc(Br)cc1)C1CCN(C2(C)CCN(C(=O)c3c(N)cccc3Cl)CC2)CC1`, for which the AUC 0-6h in the data set with Rattus norvegicus [1] is 610 ng·h/mL. In [2], the negative-log Ki (pKi) (commonly the negative decadic logarithm of the Ki, by convention in mol/L) is 8.47. The negative logarithm of the IC50 (pIC50) – broadly, the IC50 on a negative log10 scale, so that one unit is a factor of ten – in data set [3] is 9.22.

Molecule `CCO/N=C(\c1ccc(Br)cc1)C1CCN(C2(C)CCN(C(=O)c3c(C)ccnc3C)CC2)CC1` came in with an AUC 0-6h in the data set with Rattus norvegicus [1] of 2100 ng·h/mL. For the same molecule, in [2], the pKi was 8.96. This molecule also gave a negative-log IC50 (pIC50) in data set [3] of 9.70.

As for `CO/N=C(\c1ccc(Br)cc1)C1CCN(C2(C)CCN(C(=O)c3c(C)cc[n+]([O-])c3C)CC2)CC1`, the AUC 0-6h in the data set with Rattus norvegicus [1] came out at 2400 ng·h/mL. The molecule further showed a pKi in data set [2] of 7.74. The pIC50 in data set [3] is 8.25.

In the case of `Cc1cccc(C)c1C(=O)N1CCC(C)(N2CCC(C(=O)c3ccc(Br)cc3)CC2)CC1`, in [2], the pKi was 7.27. In data set [3], this molecule showed a negative-log IC50 (pIC50) of 7.89.

`Cc1cccc(C)c1C(=O)N1CCC(C)(N2CCC(Cc3ccc(Br)cc3)CC2)CC1` showed an AUC 0-6h in the data set on Rattus norvegicus [4] of 40 ng·h/mL. For the same molecule, in data set [2], the pKi was 7.18. Also, the negative-log IC50 (pIC50) in data set [3] is 8.00.

In the case of `CO/N=C(\c1ccc(Br)cc1)C1CCN(C2(C)CCN(C(=O)c3c(C)cccc3O)CC2)CC1`, in the data set on Rattus norvegicus [1], the AUC 0-6h worked out at 3000 ng·h/mL. The molecule further had a pIC50 in data set [3] of 8.40.

In the case of `Cc1cccc(C)c1C(=O)N1CCC(C)(N2CCC(Oc3ccc(Br)cc3)CC2)CC1`, the pKi in [2] is 7.54.

Regarding `COc1ccc(S(=O)(=O)c2ccc(CC3CCN(C4CCN(C(=O)c5ccc(F)c6ccccc56)CC4)CC3)cc2)cc1`, in data set [2], the pKi was 7.18.

On to `CO/N=C(\c1ccc(Br)cc1)C1CCN(C2(C)CCN(C(=O)c3c(C)cccc3N)CC2)CC1`, for which, in the data set on Rattus norvegicus [1], the AUC 0-6h came to 1300 ng·h/mL. Further, the negative-log Ki (pKi) in [2] is 8.35. Further, the pIC50 in data set [3] was 9.30.

On to `CO/N=C(/c1ccc(Br)cc1)C1CCN(C2CCN(C(=O)c3c(C)cccc3C)CC2)CC1`, for which the AUC 0-6h in the data set on Rattus norvegicus [1] came to 1400 ng·h/mL. In addition, the pKi in data set [2] was 8.70. In addition, the pIC50 in [3] is 8.92.

In the data set with Rattus norvegicus [1], `CO/N=C(/c1ccc(Br)cc1)C1CCN(C2(C)CCN(C(=O)c3c(C)cccc3C)CC2)CC1` returned an AUC 0-6h of 1200 ng·h/mL. The negative logarithm of the Ki (pKi) in data set [2] is 7.60. Moreover, the negative-log IC50 (pIC50) in data set [3] is 8.55.

In the data set with Rattus norvegicus [1], `CON=C(c1ccc(Br)cc1)C1CCN(C2(C)CCN(C(=O)c3c(C)cccc3C)CC2)CC1` had an AUC 0-6h of 2100 ng·h/mL. Besides, in data set [3], the pIC50 is 8.82.

For the molecule `Cc1cccc(C)c1C(=O)N1CCC(C)(N2CCC(Nc3ccc(Br)cc3)CC2)CC1`, the AUC 0-6h in the data set with Rattus norvegicus [1] was 150 ng·h/mL. The molecule also showed a pIC50 in data set [3] of 8.26.

In the case of `CO/N=C(\c1ccc(Br)cc1)C1CCN(C2(C)CCN(C(=O)c3c(C)ccnc3C)CC2)CC1`, the AUC 0-6h in the data set with Rattus norvegicus [1] is 1900 ng·h/mL. In data set [2], this molecule had a pKi of 8.96. The molecule also showed a pIC50 in [3] of 9.30.

The molecule `CCO/N=C(\c1ccc(Br)cc1)C1CCN(C2(C)CCN(C(=O)c3c(C)cccc3C)CC2)CC1` displayed an AUC 0-6h with Rattus norvegicus [1] of 1000 ng·h/mL. Besides, the negative-log Ki (pKi) in data set [2] is 8.74. The pIC50 in data set [3] is 8.89.

Regarding `CCO/N=C(/c1ccc(Br)cc1)C1CCN(C2(C)CCN(C(=O)c3c(C)cccc3C)CC2)CC1`, the negative-log Ki (pKi) in data set [2] is 7.32. The same molecule gave a pIC50 in [3] of 8.04.

In the case of `CCO/N=C(\c1ccc(Br)cc1)C1CCN(C2(C)CCN(C(=O)c3c(C)cc[n+]([O-])c3C)CC2)CC1` [ANCRIVIROC], the BA was determined as 63% with Rattus norvegicus [5], 92% with Canis familiaris [8] and 52% in data set [9]. The area under the curve (AUC) (usually concentration integrated over time) in the data set with Rattus norvegicus [6] came out at 13000 ng·h/mL; in the data set with Canis familiaris [13], 2800 ng·h/mL; in data set [14] it was 7400 ng·h/mL. For the same molecule, the AUC 0-6h in the data set with Rattus norvegicus [1] is 6500 ng·h/mL. The half-life – broadly, how long it takes for the measured level to halve – in data set [7] is 5 h; in [10], 10 h; in data set [11], 10 h; in data set [12], 6 h. Moreover, the negative-log Ki (pKi) in data set [2] is 8.68. Further, in data set [3], the pIC50 was 9.22.
